Data on 16 compounds can be found in ChEMBL document CHEMBL2010755, “Synthesis of new sulfonamides as lipoxygenase inhibitors” (Bioorg Med Chem, 2012).

Assay [1] can be described thus: Inhibition of lipoxygenase using linoleic acid as substrate at 0.5 mM after 10 mins preincubation. The gist of the method:
(§1)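 Purified lipoxygenase (600 units per well) in 100 mM sodium phosphate buffer pH 8.0, with test compound. Pre-read at 234 nm, preincubated 10 min at 25 °C, then started with linoleic acid. Absorbance change at 234 nm read after 6 min. Percent inhibition tested at 0.5 mM. IC50 obtained from dilutions of compounds exceeding 50% inhibition. Triplicates, mean ± SEM.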

The nature of assay [2]: Inhibition of lipoxygenase using linoleic acid as substrate after 10 mins preincubation. The gist of the method:
as §1

Take `CCOC(=O)c1ccc(N(CC)S(=O)(=O)c2ccc(C)cc2)cc1`: the inhibition in assay [1] was found to be 97.6%. This compound displayed a half-inhibitory concentration (IC50) in assay [2] of 231 µM. `CCCCN(c1ccc(C(=O)O)cc1)S(=O)(=O)c1ccc(C)cc1`: the inhibition in assay [1] is 99.4%. In assay [2], this compound yielded an IC50 of 61.4 µM. The corresponding values for `CCCN(c1ccc(C(=O)O)cc1)S(=O)(=O)c1ccc(C)cc1` are 40% and > 500 µM. Regarding `Cc1ccc(S(=O)(=O)Nc2ccc(C(=O)O)cc2)cc1`, in assay [1], the inhibition stood at 99.4%. Moreover, in assay [2], the midpoint of inhibition, the IC50, lay at 139 µM. For `Cc1ccc(S(=O)(=O)N(Cc2ccccc2)c2ccc(C(=O)O)cc2)cc1`, the inhibition in assay [1] was 85.1%. In addition, in assay [2], the half-maximal inhibitory concentration (IC50) stood at 59.1 µM. Take `Cc1ccc(S(=O)(=O)N(C(=O)c2ccccc2)c2ccc(C(=O)O)cc2)cc1`: in assay [1], the inhibition was determined as 99%. In assay [2], this compound came in with an IC50 of 91.7 µM. In assay [1], `Cc1ccc(S(=O)(=O)Nc2ccc(C(=O)OCC#N)cc2)cc1` had an inhibition of 97%. 232 µM corresponded to half-maximal inhibition in assay [2] (IC50).

Turning to `CCCCCN(c1ccc(C(=O)O)cc1)S(=O)(=O)c1ccc(C)cc1`, the inhibition in assay [1] worked out at 98.6%. In assay [2], this compound registered an IC50 of 68.6 µM.

For the compound `Cc1ccc(S(=O)(=O)N(C(=O)c2ccc(Cl)cc2)c2ccc(C(=O)O)cc2)cc1`, the inhibition in assay [1] worked out at 98.1%. The compound further gave an IC50 in assay [2] of 176 µM. In the case of `CC(C)=CCN(c1ccc(C(=O)O)cc1)S(=O)(=O)c1ccc(C)cc1`, the inhibition in assay [1] worked out at 98.7%. Besides, the half-maximal inhibitory concentration (IC50) in assay [2] was 15.8 µM. `O=c1c(O)c(-c2ccc(O)c(O)c2)oc2cc(O)cc(O)c12` [QUERCETIN]: it took 37.1 µM to reach half-maximal inhibition in assay [2] (IC50). Turning to `O=c1cc(-c2ccccc2)oc2cc(O)c(O)c(O)c12` [BAICALEIN], the IC50 in assay [2] amounted to 22.4 µM.

In assay [1], `COC(=O)c1ccc(N(C)S(=O)(=O)c2ccc(C)cc2)cc1` came in with an inhibition of 88.5%. Moreover, half-maximal inhibition in assay [2] (IC50) was put at 189 µM.

The compound `Cc1ccc(S(=O)(=O)N(C/C=C/c2ccccc2)c2ccc(C(=O)OC/C=C/c3ccccc3)cc2)cc1` returned an inhibition in assay [1] of 26.9%. The IC50 in assay [2] was > 600 µM. Regarding `Cc1ccc(S(=O)(=O)N(CCCl)c2ccc(C(=O)O)cc2)cc1`, the inhibition in assay [1] came to 21.9%. The half-maximal inhibitory concentration (IC50) in assay [2] is > 600 µM. The matching figures for `C=CCN(c1ccc(C(=O)O)cc1)S(=O)(=O)c1ccc(C)cc1`: 96.2% and 219 µM.
